Assay results published in ChEMBL document CHEMBL1122219, “Synthesis and antiviral activity of water-soluble esters of acyclovir [9-[(2-hydroxyethoxy)methyl]guanine]” (1983).
Converted amounts (≈) assume the structure as drawn.

Tests used:
Assay type in all cases: functional
Oryctolagus cuniculus [1] = organism: Oryctolagus cuniculus; assay: Minimum inhibitory concentration required to reduce virus induced cytopathogenicity in primary rabbit kidney cell cultures by 50% against HSV-1 ((KOS)
How it was run: (§1)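 Primary rabbit kidney cell cultures infected with HSV-1 strains KOS, McIntyre or F, or HSV-2 strains Lyons, G or 196. Antiviral assays ran 3–4 days, with inhibition of virus-induced cytopathogenicity as the read-out. Cytotoxicity was checked as microscopically visible change in normal cell morphology, up to 400 µg/mL.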

Oryctolagus cuniculus [2] = organism: Oryctolagus cuniculus; assay: Minimum inhibitory concentration required to reduce virus induced cytopathogenicity in primary rabbit kidney cell cultures by 50% against HSV-2 ([…]); how it was run: as §1
Oryctolagus cuniculus [3] = organism: Oryctolagus cuniculus; assay: Minimum inhibitory concentration required to reduce virus induced cytopathogenicity in primary rabbit kidney cell cultures by 50% against HSV-2 (196); how it was run: as §1
Oryctolagus cuniculus [4] = organism: Oryctolagus cuniculus; assay: Minimum inhibitory concentration required to reduce virus induced cytopathogenicity in primary rabbit kidney cell cultures by 50% against HSV-2 (G); how it was run: as §1
Oryctolagus cuniculus [5] = organism: Oryctolagus cuniculus; assay: Minimum inhibitory concentration required to reduce virus induced cytopathogenicity in primary rabbit kidney cell cultures by 50% against HSV-1 (McIntyre); how it was run: as §1
Oryctolagus cuniculus [6] = organism: Oryctolagus cuniculus; assay: Minimum inhibitory concentration required to reduce virus induced cytopathogenicity in primary rabbit kidney cell cultures by 50% against HSV-1 (F); how it was run: as §1
Oryctolagus cuniculus [7] = organism: Oryctolagus cuniculus; assay: Minimum inhibitory concentration required to reduce virus induced cytopathogenicity in primary rabbit kidney cell cultures by 50% against Vesicular stomatitis virus
Oryctolagus cuniculus [8] = organism: Oryctolagus cuniculus; assay: Minimum inhibitory concentration required to reduce virus induced cytopathogenicity in primary rabbit kidney cell cultures by 50% against Vaccinia virus

Structure (SMILES): Nc1nc(O)c2ncn(COCCOC(=O)CCC(=O)[O-])c2n1.[Na+]
- MIC (Oryctolagus cuniculus [1]): 0.7 µg/mL
- MIC (Oryctolagus cuniculus [2]): 0.5 µg/mL
- MIC (Oryctolagus cuniculus [3]): 0.4 µg/mL
- MIC (Oryctolagus cuniculus [4]): 0.8 µg/mL
- MIC (Oryctolagus cuniculus [5]): 0.5 µg/mL
- MIC (Oryctolagus cuniculus [6]): 0.7 µg/mL
- MIC (Oryctolagus cuniculus [7]): > 400 µg/mL
- MIC (Oryctolagus cuniculus [8]): > 400 µg/mL

Structure (SMILES): Cl.NCC(=O)OCCOCn1cnc2c(O)nc(N)nc21
- MIC (Oryctolagus cuniculus [1]): 0.1 µg/mL
- MIC (Oryctolagus cuniculus [2]): 0.04 µg/mL
- MIC (Oryctolagus cuniculus [3]): 0.07 µg/mL
- MIC (Oryctolagus cuniculus [4]): 0.08 µg/mL
- MIC (Oryctolagus cuniculus [5]): 0.1 µg/mL
- MIC (Oryctolagus cuniculus [6]): 0.1 µg/mL
- MIC (Oryctolagus cuniculus [7]): > 400 µg/mL
- MIC (Oryctolagus cuniculus [8]): 125 µg/mL

Structure (SMILES): CC(N)C(=O)OCCOCn1cnc2c(O)nc(N)nc21.Cl (stereo not drawn)
- MIC (Oryctolagus cuniculus [1]): 0.4 µg/mL
- MIC (Oryctolagus cuniculus [2]): 0.07 µg/mL
- MIC (Oryctolagus cuniculus [3]): 0.1 µg/mL
- MIC (Oryctolagus cuniculus [4]): 0.2 µg/mL
- MIC (Oryctolagus cuniculus [5]): 0.4 µg/mL
- MIC (Oryctolagus cuniculus [6]): 0.4 µg/mL
- MIC (Oryctolagus cuniculus [7]): > 400 µg/mL
- MIC (Oryctolagus cuniculus [8]): 70 µg/mL

Structure (SMILES): Nc1nc2c(ncn2COCCO)c(=O)[nH]1 [ACYCLOVIR]
- MIC (Oryctolagus cuniculus [1]): 0.08 µg/mL (≈ 0.355 µM)
- MIC (Oryctolagus cuniculus [2]): 0.04 µg/mL (≈ 0.178 µM)
- MIC (Oryctolagus cuniculus [3]): 0.06 µg/mL (≈ 0.266 µM)
- MIC (Oryctolagus cuniculus [4]): 0.06 µg/mL (≈ 0.266 µM)
- MIC (Oryctolagus cuniculus [5]): 0.1 µg/mL (≈ 0.444 µM)
- MIC (Oryctolagus cuniculus [6]): 0.09 µg/mL (≈ 0.4 µM)
- MIC (Oryctolagus cuniculus [7]): > 400 µg/mL
- MIC (Oryctolagus cuniculus [8]): 80 µg/mL (≈ 355 µM)

Structure (SMILES): Cl.NCCC(=O)OCCOCn1cnc2c(O)nc(N)nc21
- MIC (Oryctolagus cuniculus [1]): 0.2 µg/mL
- MIC (Oryctolagus cuniculus [2]): 0.1 µg/mL
- MIC (Oryctolagus cuniculus [3]): 0.1 µg/mL
- MIC (Oryctolagus cuniculus [4]): 0.15 µg/mL
- MIC (Oryctolagus cuniculus [5]): 0.4 µg/mL
- MIC (Oryctolagus cuniculus [6]): 0.5 µg/mL
- MIC (Oryctolagus cuniculus [7]): > 400 µg/mL
- MIC (Oryctolagus cuniculus [8]): 100 µg/mL

Structure (SMILES): O=c1[nH]c(=O)n([C@H]2C[C@H](O)[C@@H](CO)O2)cc1/C=C/Br [BRIVUDINE]
- MIC (Oryctolagus cuniculus [1]): 0.01 µg/mL (≈ 0.03 µM)
- MIC (Oryctolagus cuniculus [2]): 1 µg/mL (≈ 3 µM)
- MIC (Oryctolagus cuniculus [3]): 4 µg/mL (≈ 12 µM)
- MIC (Oryctolagus cuniculus [4]): 0.8 µg/mL (≈ 2.4 µM)
- MIC (Oryctolagus cuniculus [5]): 0.01 µg/mL (≈ 0.03 µM)
- MIC (Oryctolagus cuniculus [6]): 0.01 µg/mL (≈ 0.03 µM)
- MIC (Oryctolagus cuniculus [7]): > 400 µg/mL
- MIC (Oryctolagus cuniculus [8]): 4 µg/mL (≈ 12 µM)

Structure (SMILES): [N-]=[N+]=NCC(=O)OCCOCn1cnc2c(O)nc(N)nc21
- MIC (Oryctolagus cuniculus [1]): 0.1 µg/mL (≈ 0.324 µM)
- MIC (Oryctolagus cuniculus [2]): 0.04 µg/mL (≈ 0.13 µM)
- MIC (Oryctolagus cuniculus [3]): 0.07 µg/mL (≈ 0.227 µM)
- MIC (Oryctolagus cuniculus [4]): 0.07 µg/mL (≈ 0.227 µM)
- MIC (Oryctolagus cuniculus [5]): 0.1 µg/mL (≈ 0.324 µM)
- MIC (Oryctolagus cuniculus [6]): 0.1 µg/mL (≈ 0.324 µM)
- MIC (Oryctolagus cuniculus [8]): 150 µg/mL (≈ 487 µM)

Structure (SMILES): O=c1[nH]c(=O)n([C@H]2C[C@H](O)[C@@H](CO)O2)cc1I [IDOXURIDINE]
- MIC (Oryctolagus cuniculus [1]): 0.15 µg/mL (≈ 0.424 µM)
- MIC (Oryctolagus cuniculus [2]): 0.2 µg/mL (≈ 0.565 µM)
- MIC (Oryctolagus cuniculus [3]): 0.4 µg/mL (≈ 1.13 µM)
- MIC (Oryctolagus cuniculus [4]): 0.2 µg/mL (≈ 0.565 µM)
- MIC (Oryctolagus cuniculus [5]): 0.2 µg/mL (≈ 0.565 µM)
- MIC (Oryctolagus cuniculus [6]): 0.15 µg/mL (≈ 0.424 µM)
- MIC (Oryctolagus cuniculus [7]): > 400 µg/mL
- MIC (Oryctolagus cuniculus [8]): 0.1 µg/mL (≈ 0.282 µM)
